# CHRM4 PAM: positive allosteric modulators of human muscarinic M4 receptor; CHO-K1 hM4/Gqi5, Fluo-8 calcium fluorescence, ACh EC20; 0% = ACh EC20, 100% = maximal ACh; activation, % at 3 µM; AID 624126; P08173; 360,000 tested, 0.4% active;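 active means activation above its plate's cutoff, the mean activation of sample wells plus 3 SD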
# CHRM4 antagonist: antagonists of human muscarinic M4 receptor (CHRM4) | CHO-hM4 cells, ACh EC80, Fluo-8 calcium fluorescence | inhibition, % at 3 µM | 360,000 tested, 0.73% active | P08173;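 active means inhibition above its plate's cutoff, the mean inhibition of sample wells plus 3 SD, cut at about 27% in these data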
# CHRM5 agonist: agonists of human muscarinic M5 receptor (CHRM5). 360,000 tested, 0.19% active. CHO-K1 hM5 cells, Fluo-8 calcium fluorescence; 0% DMSO wells, 100% maximal acetylcholine response. AID 624037. activation, % at 3 µM;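 active means activation above the run's mean over test compounds plus 3 SD, cut at about 23% in these data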;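 further: signal is peak over basal fluorescence ratio across the kinetic read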
# Target sequence (P08912 whole entry, looked up): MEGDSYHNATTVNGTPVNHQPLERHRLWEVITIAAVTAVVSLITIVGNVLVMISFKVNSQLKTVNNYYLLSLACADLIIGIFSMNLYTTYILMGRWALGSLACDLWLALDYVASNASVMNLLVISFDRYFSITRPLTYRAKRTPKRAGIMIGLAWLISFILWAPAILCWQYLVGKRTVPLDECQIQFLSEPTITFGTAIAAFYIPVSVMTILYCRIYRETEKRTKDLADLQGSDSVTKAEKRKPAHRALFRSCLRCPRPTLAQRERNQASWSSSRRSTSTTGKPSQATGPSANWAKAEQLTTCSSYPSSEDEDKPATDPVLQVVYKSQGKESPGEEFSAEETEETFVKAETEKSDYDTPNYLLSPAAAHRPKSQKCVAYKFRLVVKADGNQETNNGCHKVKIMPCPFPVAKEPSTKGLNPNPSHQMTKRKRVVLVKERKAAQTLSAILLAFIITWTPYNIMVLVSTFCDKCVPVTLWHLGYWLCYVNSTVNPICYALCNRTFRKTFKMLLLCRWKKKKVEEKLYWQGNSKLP
# CHRM4 agonist: agonists of human muscarinic M4 receptor (CHRM4) | P08173 | CHO-K1 hM4/Gqi5, Fluo-8 calcium fluorescence; vehicle 0%, full acetylcholine response 100% | activation, % at 3 µM | 360,000 tested, 0.14% active | AID 624127;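 active means activation above the run mean over all test wells plus 3 SD, cut at about 32% in these data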;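 further: peak over basal fluorescence ratio per well then scaled between controls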
# M5 PAM: positive allosteric modulators of human muscarinic M5 receptor | P08912 | CHO-K1 hM5, Fluo-8 calcium, ACh EC20 PAM; 0% = ACh EC20, 100% = ACh EC100 | activation, % at 3 µM | 360,000 tested, 0.3% active | AID 624038;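 active means activation above the run cutoff, the mean activation of all test compounds plus 3 SD, cut at about 18% in these data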
#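 system = human M5 receptor in CHO-K1 cells | compound = one concentration, 3 µM final (nominal) | schedule = Post-acetylcholine fluorescence recording 140 s | signal = Fluo-8 calcium dye fluorescence, kinetic read | benchmarks = low control EC20 acetylcholine (0%), high control EC100 acetylcholine (100%) | repeats = singlicate, one well per test compound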
# CHRM5 antagonist: antagonists of human muscarinic M5 receptor (CHRM5). P08912. CHO-hM5 cells, Fluo-8 calcium fluorescence, ACh EC80. inhibition, % at 3 µM. 360,000 tested, 0.59% active;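 active means inhibition above a per-plate cutoff, the mean of that plate's test compounds plus 3 SD, cut at about 27% in these data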
# Numbers stand for hits; . = inactive. Hits are enriched below; roughly 1.8% of the tested compounds scored in any of these assays.
SMILES,CHRM4 PAM,CHRM4 antagonist,CHRM5 agonist,CHRM4 agonist,M5 PAM,CHRM5 antagonist
Cc1c(CCOC(=O)C23CC4(C)CC(C)(CC(C)(C4)C2)C3)sc[n+]1CC(=O)c1ccccc1,.,.,.,.,.,.
CN(C)CCCN1c2ccccc2CCc2ccccc21,.,69.5,.,.,.,80.0
O=C(O)c1ccccc1O,.,.,26,.,.,.
CCOC(=O)c1sc(NC(=O)CN2C(=O)NC3(CCCCCCC3)C2=O)c(C(=O)OCC)c1C,.,27,.,.,.,.
Cc1ccc(S(=O)(=O)c2cccc(S(=O)(=O)N3CCCC3)c2)cc1S(=O)(=O)N1CCCC1,.,81,.,.,.,.
OC(c1ccc(F)cc1)c1nc(-c2cc3ccccc3o2)cs1 (configuration not stated),.,.,.,61.0,.,.
O=C(Nc1ccccc1C(=O)O)c1ccc(Br)o1,.,.,.,.,.,.
CCc1ccccc1NC(=S)N(Cc1cccc(C)c1)c1cccnc1,.,.,.,.,.,.
CCn1nc(C(=O)OCc2c(C)noc2C)c2ccccc2c1=O,.,.,.,.,56,.
CCCOc1nnnn1-c1ccccc1,19,.,.,.,.,.
CCOc1ccc(CCNC(=O)CSc2n[nH]c(N)n2)cc1OCC,.,.,.,.,.,30
CCCOc1ccc(/C=C/C(=O)O)cc1OC,19.3,.,.,.,.,.
CCOC(=O)CC1CCCCN1C(=O)c1cc(COc2cccc3cnccc23)on1 (configuration not stated),.,55.3,.,32.4,.,39.7
CCOC(=O)C1=C(C)N(CCO)C(=O)NC1c1ccccc1 (configuration not stated),.,.,.,.,20,.
Cc1ccc(Cl)cc1N1CCN(C(=O)C2CCN(S(=O)(=O)c3cccnc3)CC2)CC1,.,.,.,.,.,.
O=C(c1ccccc1)c1c2c(cc3sc4ccccc4[n+]13)-c1cccc3cccc-2c13,.,59,.,33,.,.
Cc1cc(N2CCCC2=O)cc(C)c1S(=O)(=O)NCCOc1ccc(C(C)(C)C)cc1,.,28.0,.,.,.,33.4
O=C(O)c1ccc(N2C(=O)CSC2=S)cc1,.,.,.,.,.,.
O=C(Cn1cnc([N+](=O)[O-])c1)Nc1ccc(Cl)cc1Cl,.,.,.,.,.,.
CC(=O)Nc1ccc(Nc2ncnc3c2cnn3-c2ccccc2)cc1,.,28,.,.,.,.
O=C(CCCCC(=O)NCc1cccs1)NCc1cccs1,.,.,.,.,.,.
CCCc1cc(C(=O)NNC(=S)NC2CCCCC2)cs1,18.1,.,.,.,.,.
CCOC(=O)[C@]12CCCC=C1N(Cc1ccco1)C(=O)[C@H](CC(=O)NCCC(C)C)C2,.,.,.,.,.,.
CCOC(=O)C1=C(C)N(CCCC(=O)O)C(=O)NC1c1ccccc1 (configuration not stated),.,.,.,.,.,.
O=C(Nc1ccc2c(c1)OCCO2)C(c1ccccc1)n1c(=O)c(-c2cc3ccccc3[nH]2)nc2ccccc21 (configuration not stated),.,.,.,.,.,.
SMILES,CHRM4 PAM,CHRM4 antagonist,CHRM5 agonist,CHRM4 agonist,M5 PAM,CHRM5 antagonist
Cn1ncc2cc3c(Nc4ccc(Cl)cc4)cccc3nc21,.,.,.,.,.,.
COc1ccccc1NC(=O)C1=C(C)NC(=O)NC1c1ccc(C)cc1 (configuration not stated),.,32,.,.,.,.
O=C(CC1(O)CCCCC1)OC1CCCC1,.,.,.,.,.,.
CCCS(=O)(=O)NC(=O)C1(C)CCN(C(=O)c2ccc(C(=O)OC)cc2)C1 (configuration not stated),.,.,.,.,.,.
CC12CCC(=O)C=C1CCC1C2C(O)CC2(C)C(c3csc(N)n3)CCC12 (configuration not stated),.,.,.,.,.,.
Cn1cnc(S(=O)(=O)N2CCCCC2c2cc(C(=O)NCc3ccc(F)cc3)no2)c1 (configuration not stated),.,.,.,.,.,.
Cc1cc(N2CCCCC2)nc(NCc2ccccc2)n1,.,.,33,37,.,.
CC(O)(c1cccc(F)c1)c1nc(-c2ccc3ccccc3c2)cs1 (configuration not stated),.,.,.,.,.,.
O=C(NCc1ccc(F)cc1)c1cc(C2CCCCN2C(=O)CCCc2ccccc2)on1 (configuration not stated),.,.,.,.,.,.
CN(C)CCCNC(=O)N1c2ccccc2C=Cc2ccccc21,.,67.8,.,.,.,71.7
CC1([N+](=O)[O-])COC2(OC1)C(=O)Nc1ccccc12 (configuration not stated),.,47.9,.,.,.,.
CC1(C)CC(NCCN2CCN(C3=CC(=C(C#N)C#N)CC(C)(C)C3)CC2)=CC(=C(C#N)C#N)C1,.,.,.,.,.,.
OC(c1cccs1)(c1cccs1)C1C[N+]2(CF)CCC1CC2 (configuration not stated),.,68.5,.,.,.,62.6
COc1cc([N+](=O)[O-])ccc1NC(=O)NCC1CCN(Cc2ccc(Cl)cc2)CC1,.,32,.,.,.,.
CCOc1ccccc1NC(=O)Nc1ccc2c(c1)CCC2,20,.,.,.,.,.
COc1ccc(-c2cc(C(=O)N3CCN(c4ccccc4F)CC3)c3ccccc3n2)c(OC)c1,.,.,.,.,.,36
COc1cc(-n2c(=O)c3ccccc3n(Cc3ccccc3)c2=O)cc(OC)c1OC,.,.,.,.,30,30
CN(C)CCCN1c2ccccc2Sc2ccc(Cl)cc21,.,73.2,.,.,.,98.2
CCOC(=O)[C@]12CCCC=C1N(Cc1ccco1)C(=O)[C@H](CC(=O)NCC1CCCCC1)C2,.,.,.,.,.,.
COc1ccc(NC(=O)c2c(Nc3ccccc3)sc(C(=O)c3ccc(F)cc3)c2N)cc1,.,.,.,.,.,28
CCN(CC)CCCN(C(=O)c1ccc(F)cc1)c1nc(-c2ccc(OC)cc2)cs1,59,46,.,.,.,.
COC(=O)C1=CN(c2cccc(OCc3ccccc3)c2)C(N)=C(C#N)C1c1cccc(OC)c1OC (configuration not stated),.,.,.,.,.,.
CC(C)CN(C(=O)CSc1nc2ccccc2c(=O)[nH]1)c1c(N)n(CC(C)C)c(=O)[nH]c1=O,24,.,.,.,.,.
Cc1cc(C)c2nc(NNC(=O)c3ccc(S(=O)(=O)N4CCc5ccccc5C4)cc3)sc2c1,.,.,59.3,.,.,.
